An excerpt weighted towards active compounds, which were near 2.9% of everything screened.
E-sel inducer: induces E-selectin expression in human endothelial cells; activation, % at 7.58 µM; hit rate 0.37% among 260,000; HUVEC E-selectin immunofluorescence imaging; normalized: neutral wells 0, TNF-alpha wells 100; AID 686992;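 active = mean E-selectin-positive cell signal at least 10% of the positive control, reached in at least 60% of replicates, without over 20% cell loss; inconclusive = no rule given, readout overlaps actives, possibly toxicity-flagged; inactive = the rest, including those meeting only one limit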
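Test system: HUVEC; input: 3,000 HUVEC/well; measured by: immunofluorescence imaging; read-out: % PE-positive cells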
DENV2 CPE rescue: protects cells from dengue virus 2 cytopathic effect; DENV2-infected cells, cytopathic effect rescue, plate reader; CPE inhibition, % at 9.99 µM; hit rate 1.7% among 350,000; AID 651640; in the data active = CPE inhibition above about 20%, passing the limit was not always enough; inconclusive = no clear call, values can overlap the other calls; tested in BHK-21 cells
SIRT5 inh: blocks human SIRT5 desuccinylation of peptide. Q9NXA8. Purified SirT5, succinyl-peptide AMC, trypsin-coupled fluorescence. inhibition, % at 15 µM. hit rate 1.1% among 330,000. AID 652115; in the data active = inhibition above about 15%; inconclusive = no clear call, values can overlap the other calls
Target sequence (Q9NXA8 whole entry, looked up): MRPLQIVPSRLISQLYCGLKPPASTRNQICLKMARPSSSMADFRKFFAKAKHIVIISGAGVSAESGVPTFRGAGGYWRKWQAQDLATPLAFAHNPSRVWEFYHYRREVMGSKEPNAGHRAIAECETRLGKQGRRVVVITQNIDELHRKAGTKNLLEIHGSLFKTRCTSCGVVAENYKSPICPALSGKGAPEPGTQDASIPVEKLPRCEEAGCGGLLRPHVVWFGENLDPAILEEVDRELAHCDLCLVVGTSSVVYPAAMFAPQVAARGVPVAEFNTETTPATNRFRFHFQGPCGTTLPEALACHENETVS
Large screens that a line does not name were inactive; ! = repeats disagree.

C=CCn1c(-c2cccc(OC)c2)n[nH]c1=S	none
CC(=O)NCCCc1nc2ccccc2n1Cc1cc(C)ccc1C	none (no result: E-sel inducer)
CC(=O)N(C)C[C@@H]1Oc2cc(C#Cc3ccncc3)ccc2S(=O)(=O)N([C@@H](C)CO)C[C@H]1C	none
Cc1cccc(C)c1NC(=O)C(C1CC1)n1c(-c2ccc(=O)[nH]c2)nc2ccccc21 (configuration not stated)	none (no result: SIRT5 inh)
CCOc1ccc2[nH]cc(S(=O)(=O)c3ccc(C)cc3)c(=O)c2c1	DENV2 CPE rescue 60
COc1cccc(NC(=O)CCCN2C(=O)C3CC=CCC3C2=O)c1 (configuration not stated)	none (no result: E-sel inducer)
Cc1ccc(NC(=S)N2CCC(c3nc4ccccc4s3)CC2)cc1	none (no result: E-sel inducer)
CC(C)NC(=O)Nc1ccc2c(c1)CC(=O)N([C@@H](C)CO)C[C@H](C)[C@H](CN(C)Cc1ccc(C(F)(F)F)cc1)O2	none
COc1ccc(NC(=O)CN(c2ccc(Cl)cc2)S(C)(=O)=O)cc1OC	SIRT5 inh 25 (no result: E-sel inducer)
CCNC(=O)C1(C)CCN(C(=O)C(c2ccccc2)c2ccccc2)C1 (configuration not stated)	none
Cc1cc(OC(=O)C2CC2)c([N+](=O)[O-])c(=O)[nH]1	none (no result: E-sel inducer)
COCC(=O)N(C)C[C@@H]1Oc2cc(C#CC(C)(C)O)ccc2S(=O)(=O)N([C@@H](C)CO)C[C@H]1C	none
CN(CC(=O)Nc1ccc(S(=O)(=O)N2CCCC2)cc1)CC(=O)Nc1ccc(F)c(F)c1F	none (no result: DENV2 CPE rescue)
CN1C[C@@H]2[C@H](c3ccccc31)[C@@H](CO)N2C(=O)CN1CCOCC1	none
O=S(=O)(NCCN1CCCC1)c1cccc2cccnc12	none (no result: E-sel inducer, SIRT5 inh)
COc1cccc(-c2csc(N3CCN(C(=O)Nc4ccccc4Cl)CC3)n2)c1	none (no result: E-sel inducer)
COc1cccc(CNC(=O)C[C@H]2C=C[C@H](NC(C)=O)[C@H](CO)O2)c1	none
O=C(CN1CCN(c2ccc(F)cc2)CC1)Nc1ccccc1C(=O)NCCc1ccccc1	none (no result: E-sel inducer)
CO[C@@H]1CN(C)C(=O)c2ccc(NS(C)(=O)=O)cc2OC[C@@H](C)N(Cc2nccs2)C[C@H]1C	SIRT5 inh 20.0
C[C@H]1CN([C@@H](C)CO)C(=O)Cc2cc(NC(=O)CCCCCC(=O)Nc3ccccc3N)ccc2O[C@@H]1CN(C)Cc1ccc(Oc2ccccc2)cc1	SIRT5 inh 28.8
Cc1ccc(S(=O)(=O)N[C@H]2CC[C@H](CCn3cc(C4CC4)nn3)O[C@H]2CO)cc1	none
COCC#Cc1ccc([C@@H]2[C@H]3CN(C(=O)COC)CCCCN3[C@H]2CO)cc1	none
CC(C)CC#Cc1cnc2c(c1)C(=O)N([C@H](C)CO)C[C@H](C)[C@H](CN(C)C(=O)c1ccc(F)cc1)O2	none
O=C(/C=C/c1ccc([N+](=O)[O-])cc1)NCCOc1ccc(F)cc1	none (no result: E-sel inducer)
C[C@H]1CC[C@@]2(O[C@@H](CCO)C[C@H](O)[C@H]2O)O1	none (no result: SIRT5 inh)
O=C(N/C(=C\c1ccc2c(c1)OCO2)C(=O)N1CCOCC1)c1ccccc1Br	none (no result: E-sel inducer)
O=[N+]([O-])c1ccc(N2CCN(S(=O)(=O)c3ccc4ccccc4c3)CC2)cc1NCC1CCCO1 (configuration not stated)	none (no result: E-sel inducer)
C[C@@H]1CCCCO[C@@H](CN(C)S(=O)(=O)c2ccc(Cl)cc2)[C@@H](C)CN([C@H](C)CO)C(=O)c2cc(NS(=O)(=O)c3ccc(F)cc3)ccc2O1	DENV2 CPE rescue inconclusive, SIRT5 inh 15.1 (no result: E-sel inducer)
Cc1cccc(N(C(=O)c2snc(C(N)=O)c2N)C(C(=O)NC2CCCC2)c2ccc(C)o2)c1 (configuration not stated)	none
CCOC(=O)CNC(=O)N(C)[C@H]1C[C@H]2c3[nH]c4ccccc4c3CCN2C(=O)[C@H]1[C@H](C)O	DENV2 CPE rescue 23.5
COc1ccc(NC(=O)N(C)C[C@@H]2Oc3c(NS(=O)(=O)c4ccc(C)cc4)cccc3C(=O)N([C@@H](C)CO)C[C@@H]2C)cc1	none
NS(=O)(=O)c1ccc(N/N=C/c2ccc(O)c(O)c2O)c([N+](=O)[O-])c1	SIRT5 inh 16
O=c1ccc2[n+]([O-])c3ccc(O)cc3oc-2c1	E-sel inducer 193
COc1ccc(CC(=O)Nc2nnc(C(C)C)s2)cc1	none
CCCC#Cc1ccc2c(c1)O[C@@H](CN(C)C(=O)c1ccccc1F)[C@@H](C)CN([C@H](C)CO)S2(=O)=O	SIRT5 inh 20
NC(=O)COC(=O)[C@H](Cc1ccccc1)NS(=O)(=O)c1ccc2c(c1)OCCO2	none
CC1(C)C2CCC1(C)C(OC(=O)CC(=O)O)C2 (configuration not stated)	none (no result: E-sel inducer)
CCN(C[C@H]1N[C@@](C)(C(=O)OC)[C@H]2C(=O)N(C)C(=O)[C@@H]12)S(=O)(=O)c1ccc(-c2ccccc2)cc1	DENV2 CPE rescue 20 (no result: E-sel inducer)
CNC(=O)C[C@H]1CC[C@@H]2[C@@H](COc3ccc(NC(=O)NC(C)C)cc3C(=O)N2C)O1	none (no result: SIRT5 inh)
CC(=O)/C=C(\C)N=Nc1c(O)[nH]c2ccccc12	none (no result: E-sel inducer)
COc1ccc(/C=C2\SC(=O)N(CCC(=O)N3CCN(C)CC3)C2=O)cc1	DENV2 CPE rescue inconclusive (no result: E-sel inducer)
C=CCn1c(SCC(=O)NC(N)=O)nnc1-c1cc2c(s1)CCC(CC)C2 (configuration not stated)	DENV2 CPE rescue 21.4 (no result: E-sel inducer)
Cc1ccc(-c2nn(-c3ccccc3Cl)cc2C(=O)NCC2CCCO2)cc1 (configuration not stated)	DENV2 CPE rescue 30 (no result: E-sel inducer)
Cn1c(SCC(=O)CC(=O)Nc2ccccc2)nnc1-c1ccc(O)cc1	none (no result: E-sel inducer)
C[C@@H]1CN([C@@H](C)CO)C(=O)c2cc(NC(=O)Cn3cnnn3)ccc2O[C@H]1CN(C)Cc1ccc(Oc2ccccc2)cc1	E-sel inducer 48
COc1cc(/C=C2\SC(=O)N(CCNC(=O)c3sc4cc(F)ccc4c3Cl)C2=O)cc(OC)c1OC	none
Cc1noc(C)c1NC(=O)Nc1ccc2c(c1)C(=O)N([C@H](C)CO)C[C@@H](C)[C@H](CN(C)C(=O)NC1CCCCC1)OCCCC[C@@H](C)O2	none
CN(C)S(=O)(=O)c1cccc(NC(=O)COC(=O)c2cc3ccccc3oc2=O)c1	none (no result: SIRT5 inh)
CC1=CC2=NC(=O)CC(C)(C(=O)N(CC(=O)NC3CCCC3)Cc3ccccc3)N2C=C1 (configuration not stated)	E-sel inducer 41.2
Cc1ccc(S(=O)(=O)Nc2ccc3c(c2)C(=O)N([C@H](C)CO)C[C@H](C)[C@H](CN(C)C(=O)Cc2ccccc2)OCCCC[C@H](C)O3)cc1	SIRT5 inh 16 (no result: E-sel inducer)
COc1ccc(S(=O)(=O)Nc2ccc3c(c2)C(=O)N([C@@H](C)CO)C[C@H](C)[C@@H](CN(C)C(=O)Cc2ccccc2)OCCCC[C@H](C)O3)cc1	DENV2 CPE rescue 68
CCC(=O)N1[C@H](C#N)[C@@H](c2ccccc2-c2cccc(C)c2)[C@@H]1CO	none
COc1ccc2c3c([nH]c2c1)[C@H](CO)N(C(=O)Nc1c(C)noc1C)CC31CCN(CC2CC2)CC1	DENV2 CPE rescue 42.1
CCn1c(O)c(/C=C2\C=NN=C2c2ccc(C)cc2)sc1=S	none
CCN1CCN(C(=O)C2CCN(Cc3nc(-c4cccc(Cl)c4)oc3C)CC2)CC1	none (no result: SIRT5 inh)
CN(C)CCN(Cc1ccccc1)S(=O)(=O)c1ccc(-c2ccc(=O)[nH]n2)s1	SIRT5 inh 16.5

Source: PubChem BioAssay
